Assay outcomes (PubChem BioAssay)
Shown are actives, neighbours in structure and some others; about 1.8% of the full set was active somewhere.
DNMT1 inh: human DNMT1 methyltransferase inhibitors, primary screen, biochemical, molecular beacon, fluorescence, HinP1I cleavage, uHTS; DNA (cytosine-5)-methyltransferase 1 (Homo sapiens), P26358; inhibition (reported as % activation of signal), % at 10 µM; 0.83% of 360,000 active; AID 588458, 2011; in the data active means inhibition above about 50%
SUMO1 PPI mod: modulators of SUMO1 protein-protein interactions, primary screen, biochemical, uHTS; inhibition, % at 20 µM; AID 602429, 2012; 0.33% of 360,000 active; SUMO1 binding to a labelled peptide, TR-FRET, 1 h; in the data active means inhibition above about 37%
Target sequence (P63165 whole entry, looked up): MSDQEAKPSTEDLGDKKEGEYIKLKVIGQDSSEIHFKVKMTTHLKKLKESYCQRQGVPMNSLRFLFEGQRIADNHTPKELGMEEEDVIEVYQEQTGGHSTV
Scp-1 inhibitor: Scp-1 phosphatase inhibitors, primary screen, biochemical, colorimetric, uHTS; Carboxy-terminal domain RNA polymerase II polypeptide A small phosphatase 1 (Homo …; Recombinant Scp1, phosphopeptide, malachite green phosphate absorbance; inhibition, % at 20 µM; 0.88% of 340,000 active;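 active means inhibition above about 50% at 20 µM, limit read from the data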;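 further: plate controls were DMSO wells with enzyme for no effect and wells lacking enzyme for full effect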
Target sequence (Q9GZU7 76-261 limits assumed): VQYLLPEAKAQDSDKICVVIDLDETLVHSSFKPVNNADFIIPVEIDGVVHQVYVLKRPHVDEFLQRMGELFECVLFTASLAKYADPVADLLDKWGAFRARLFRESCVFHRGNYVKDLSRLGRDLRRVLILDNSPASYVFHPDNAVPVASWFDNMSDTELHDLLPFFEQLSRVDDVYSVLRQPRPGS
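Test system – truncated SCP-1 phosphatase (76-261aa) · Reagent – Phosphorylated 17-residue peptide substrate · Incubation – 45 min room-temperature reaction, 5 min colour, 30 min stabiliser · Detection – colorimetric phosphate reagent with accelerator and stabiliser, absorbance at 630 nm · Measure – % inhibition at 20 µM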
LMPTP block: LMPTP phosphatase inhibitors, primary screen, biochemical, fluorescence intensity, uHTS; Low molecular weight phosphotyrosine protein phosphatase (Homo sapiens), P24666; recombinant LMPTP-A, OMFP fluorogenic substrate; inhibition, % at 20 µM; 0.22% of 360,000 active; AID 651560, 2012;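 active means compounds that cut the enzyme signal by at least half of the control window in the single-dose screen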;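 further: plate controls were DMSO wells with enzyme plus substrate for no effect and substrate without enzyme for full effect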
Target sequence (P24666 whole entry, looked up): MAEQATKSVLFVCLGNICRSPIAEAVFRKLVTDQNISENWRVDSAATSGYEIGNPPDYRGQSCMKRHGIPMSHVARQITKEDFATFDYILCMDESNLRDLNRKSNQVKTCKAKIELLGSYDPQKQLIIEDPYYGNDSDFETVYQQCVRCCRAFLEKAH
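Test system – LMPTP-A phosphatase enzyme · Quantity – 0.625 nM LMPTP-A final · Reagent – OMFP substrate, 400 µM final · Dosing – one test concentration per compound, 20 µM, with 3% DMSO overall · Timing – 50 min enzyme reaction at room temperature, protected from light · Detection – fluorescence intensity · Controls – substrate-only low control, DMSO enzyme-plus-substrate high control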
STEP block: STEP phosphatase inhibitors, primary screen, biochemical, fluorescence intensity, uHTS; Tyrosine-protein phosphatase non-receptor type 5 (Homo sapiens), P54829; recombinant STEP, OMFP fluorogenic substrate; inhibition, % at 20 µM; 0.25% of 360,000 active;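 active means inhibition at 20 µM, scaled per plate between control wells, above about 37%, limit read from the data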;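 further: 0% = DMSO with enzyme and substrate and 100% = substrate only without enzyme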
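medium = Bis-Tris buffer pH 6.0, 2.5 mM DTT, 0.005% Tween 20 | test system = STEP (striatal-enriched tyrosine phosphatase) enzyme, cell-free | measure = normalized % inhibition | compound dosing = 20 µM, 1% DMSO | also added = 25 µM OMFP | schedule = reaction 20 min, ambient temperature | measured by = fluorescence read at 480 nm ex / 540 nm em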
HKDC1 inh: HKDC1 hexokinase inhibitors, primary screen, biochemical, fluorescence, uHTS. recombinant HKDC1, G6PDH/diaphorase resazurin coupled fluorescence. inhibition, % at 20 µM. 0.16% of 340,000 active;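 active means inhibition above about 35% when tested at 20 µM, limit read from the data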;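 further: plate controls were DMSO wells with enzyme for no effect and DMSO wells lacking enzyme for full effect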
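test system = in-house recombinant HK5 (HKDC1) enzyme | amount = HKDC1 at 5 µg/mL | control set = DMSO-enzyme wells negative, buffer-substituted wells positive | compound = one dose of 20 µM, 1% DMSO | schedule = reaction time 90 min, room temperature, protected from light | technique = resorufin fluorescence at 613 nm | reagent = glucose with 1 mM ATP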
DNMT1 interf DR: spectral interference with molecular beacon fluorescence, dose response, artefact control for DNMT1 inhibitor project, biochemical, fluorescent molecular beacon; shares compounds with DNMT1 inh; AID 602382, 2012; 200 tested, under 10 active; spectral interference counter-screen; IC50, µM; call rule not given here
DNMT1 inh conf: DNMT1 methyltransferase inhibitor retest, confirmation, biochemical, molecular beacon, fluorescence, single concentration | shares compounds with DNMT1 inh | DNMT1 molecular beacon HinP1I cleavage | inhibition, % at 10 µM | 8% of 2,300 active;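 active means average inhibition of at least 30% in the single-concentration confirmation test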
Beacon interf: beacon fluorescence artifact counter-screen. shares compounds with DNMT1 inh. DNMT1 molecular beacon spectral interference counterscreen, fluorescence 485/520. activation (fluorescence interference), % at 10 µM. 1% of 2,300 active. AID 602387;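 active means activation of at least 30% at 10 µM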;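 further: DNMT1 catalytic domain with a HinP1I cleavage step and a FAM/dabcyl DNA beacon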
* marks the source's active call; other numbers are inactive results; . = no result given.

SMILES	DNMT1 inh	SUMO1 PPI mod	Scp-1 inhibitor	LMPTP block	STEP block	HKDC1 inh	DNMT1 inh conf	Beacon interf	others
O=C(Nc1ccccc1)Nc1nnc(/C=C/c2ccccc2Cl)s1	89*	0	-12	0	2	4	1	1
CCOc1cc(NC(=O)c2ccco2)c(OCC)cc1NC(=O)COc1ccccc1C	65*	-2	-5	1	-1	-2	0	-2
CC1(C(=O)NS(=O)(=O)c2ccc3c(c2)CCO3)CCN1C(=O)COc1ccc(Cl)cc1 (centres undefined)	85*	2	.	-3	-2	.	4	6
CCN1C(=O)[C@H]2[C@@H](c3ccc(-c4cccc(Cl)c4)cc3)N[C@@](C)(C(=O)OC)[C@H]2C1=O	-9	1	3	-1	1	3	.	.
O=C(N/N=C\c1cc(Br)c(Br)o1)c1cncc(Br)c1	1	-11	16	0	1	-23	.	.
c1coc(-c2ccc3nncn3c2)c1	102*	87*	.	5	28	.	76*	1	DNMT1 interf DR=>99
CCOC(=O)C1=C(C)N(C[C@@H]2CC[C@@H](Cc3ccc(-c4ccccc4)cc3)O2)C(=O)NC1c1ccc(SCc2ccco2)c([N+](=O)[O-])c1 (some centres undefined)	94*	6	35	6	1	7	6	-4
C=CCn1c(SCC(=O)Nc2ccc(-c3nc4ccc(C)cc4s3)cc2)nnc1-c1ccccc1	74*	7	61*	7	10	-5	5	-3
CC(=O)c1ccc(NC(=S)N2CCN(CCN3C(=O)c4cccc5cccc(c45)C3=O)CC2)cc1	55*	-2	0	2	4	0	1	-3
CCOC(=O)/C(C#N)=C/c1cc2ccccc2nc1N1CCOCC1	1	-23	-9	0	2	-12	.	.
CCOC(=O)c1c(C)[nH]c(C(=O)OC(C)C(=O)Nc2ccc(C)cc2)c1C (centres undefined)	74*	3	.	1	-2	.	-2	-2
CCOc1ncccc1C(=O)Nc1cc2c(cc1Br)OCCO2	-4	8	-9	2	2	0	.	.
CC/C(=N\Nc1ccnc2cc(Cl)ccc12)c1ccc(O)cc1	-3	-7	-17	6	3	2	.	.
Cn1cc(C(=O)Nc2ccc(C#N)cc2)c2ccccc2c1=O	-3	-10	-9	-1	0	-2	.	.
CCc1ccc(NC(=O)Cn2cnc3c(=O)n(C)c(=O)n(C)c32)cc1	-1	3	28	-1	0	1	.	.
O=C1CCCC(O)=C1N=Nc1ccc(C(=O)O)cc1	83*	23	76*	6	12	6	20	0
CCOc1ccccc1N1Cc2cc(C)c(C)cc2C1	54*	-1	-4	3	0	0	0	1
CC(C)C(=O)N1CCC1(C)C(=O)Nc1nc2ccccc2[nH]1 (centres undefined)	2	-1	.	0	-3	.	.	.
Cc1c(NC(=O)CC(=O)Nc2c(C)n(C)n(-c3ccccc3)c2=O)c(=O)n(-c2ccccc2)n1C	0	2	-2	-2	1	-7	.	.
Cc1cc(N)ccc1-n1c(C)ccc1C	-24	-9	-14	6	10	15	.	.
CCCCn1c(NS(=O)(=O)c2ccc(C)cc2)c(S(=O)(=O)c2ccccc2)c2nc3ccccc3nc21	55*	50*	-17	25	3	1	2	-6
COc1cccc(NC(=O)CSc2nnc(Cc3cccn3C)n2-c2ccc(F)cc2)c1	76*	-9	0	0	-1	7	3	5
COc1ccc2c(Cl)c(C(=O)N/N=C/c3ccc4c(c3)OCO4)sc2c1	62*	-2	0	16	3	3	2	-4
O=C1c2c(-c3ccc(Br)cc3)noc2CCN1Cc1cn(Cc2cccnc2)nn1	.	-2	.	-1	.	.	.	.
CCN=C1S/C(=C/c2ccc(-c3ccc(Cl)cc3C(=O)O)o2)C(=O)N1CC	11	-2	4	0	4	6	.	.
SMILES	DNMT1 inh	SUMO1 PPI mod	Scp-1 inhibitor	LMPTP block	STEP block	HKDC1 inh	DNMT1 inh conf	Beacon interf	others
Cc1ccc(NC(=O)CSc2nc3ccccc3c3nc4ccccc4n23)cc1	52*	2	3	0	0	-10	2	-6
Cc1[nH]c2ccccc2c1N=Nc1ccc(F)cc1	-13	-8	9	2	-2	-3	.	.
Cc1coc2c(C)c3oc(=O)c(CC(=O)N[C@@H](CC(C)C)C(=O)O)c(C)c3cc12	1	7	-3	-2	1	1	.	.
NC(=O)CC(NC(=O)c1cccc(Br)c1)c1ccc(N2CCN(c3ccccn3)CC2)c([N+](=O)[O-])c1 (centres undefined)	103*	-12	-7	1	-2	-5	5	9
O=C(O)CCCCCN1C(=O)/C(=C/c2cn(-c3ccccc3)nc2-c2cccs2)SC1=S	83*	59*	39	2	1	5	46*	-1	DNMT1 interf DR=81*
Cc1nn(Cc2ccc(Cl)cc2)c(C)c1NC(=O)c1cc(-c2ccc3c(c2)OCO3)on1	39	1	-1	3	0	-4	.	.
